Assay results taken from ChEMBL document CHEMBL3108701, “Isolation of arginase inhibitors from the bioactivity-guided fractionation of Byrsonima coccolobifolia leaves and stems” (J Nat Prod, 2014).

Tests used:
Arginase [1] = molecular target: T1, Arginase (Leishmania amazonensis, UniProt O96394); assay: Inhibition of Leishmania amazonensis recombinant arginase expressed in Escherichia coli Rosetta (DE3) pLysS using L-arginine as substrate incubated for 10 mins prior to substrate addition measured after 10 mins by colorimetry
[2] = molecular target: Arginase (Leishmania amazonensis) (UniProt O96394); assay: Noncompetitive inhibition of Leishmania amazonensis recombinant arginase expressed in Escherichia coli Rosetta (DE3) pLysS using L-arginine as substrate assessed as enzyme-substrate-inhibitor complex by Dixon reciprocal plot analysis
In short: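 Purified recombinant L. amazonensis arginase in 50 mM CHES pH 9.6, 37 °C, with urea read at 600 nm by urease-coupled colorimetry. Three inhibitor concentrations plus an uninhibited control were tested against L-arginine at 6.25–72.0 mM. Inhibition type, Ki and Kis were taken from double-reciprocal plots.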

Arginase [3] = molecular target: T1, Arginase; assay: Noncompetitive inhibition of Leishmania amazonensis recombinant arginase expressed in Escherichia coli Rosetta (DE3) pLysS using L-arginine as substrate by Dixon reciprocal plot analysis
In short: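 His-tagged enzyme purified by Ni-NTA then DEAE anion exchange. Urea production from L-arginine measured in 50 mM CHES pH 9.6 at 37 °C. Enzyme was preincubated 10 min with inhibitor at three concentrations plus a no-inhibitor control. Substrate was then added at 6.25–72.0 mM and reacted for 10 min. Urea read by urease/salicylate–hypochlorite colorimetry at 600 nm, in duplicate. Inhibition type and Ki taken from reciprocal plots.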

IC50 (Arginase [1]) [µM] | Compound | Kis [2] [µM] | Ki (Arginase [3]) [µM]
121 | CC(=O)Oc1cc(OC(C)=O)c2c(=O)c(OC(C)=O)c(-c3ccc(OC(C)=O)c(OC(C)=O)c3)oc2c1 | – | –
88.1 | COc1ccc(-c2oc3cc(O)cc(O)c3c(=O)c2O[C@@H]2O[C@@H](C)[C@H](O)[C@@H](O)[C@H]2O)cc1O | – | –
224 | COc1c(O)cc(-c2oc3cc(O)cc(O)c3c(=O)c2O[C@@H]2O[C@@H](C)[C@H](O)[C@@H](O)[C@H]2O)cc1O | – | –
128 | COc1cc(-c2oc3cc(OC)c(OC)c(OC)c3c(=O)c2OC)cc(OC)c1OC | – | –
35.1 | C[C@@H]1O[C@@H](O[C@@H]2Cc3c(O)cc(O)cc3O[C@H]2c2ccc(O)c(O)c2)[C@H](O)[C@H](O)[C@H]1O | – | –
2 | O=c1c(O[C@@H]2O[C@H](CO)[C@@H](O)[C@H](O)[C@H]2O)c(-c2ccc(O)c(O)c2)oc2cc(O)cc(O)c12 [ISOQUERCETIN] | 6.9 | –
13.7 | COc1cc([C@H]2OC[C@H]3[C@@H]2CO[C@@H]3c2cc(OC)c(O)c(OC)c2)cc(OC)c1O [SYRINGARESINOL] | – | –
16.6 | COC1=Cc2c(cc(OC)c3cc(C)c(OC)cc23)C(C)(C)C1=O [TRIGONOSTEMONE] | – | –

Compound | IC50 (Arginase [1]) [µM] | Kis [2] [µM] | Ki (Arginase [3]) [µM]
C[C@H]1O[C@H](Oc2c(-c3cc(O)c(O)c(O)c3)oc3cc(O)cc(O)c3c2=O)[C@@H](O)[C@@H](O)[C@@H]1O | 2.4 | 1.9 | 3.8
Oc1cc(O)c2c(c1)O[C@H](c1ccc(O)c(O)c1)[C@H](O)C2 [(-)-EPICATECHIN] | 1.6 | – | 0.2
Oc1cc(O)c2c(c1)O[C@H](c1ccc(O)c(O)c1)[C@@H](O)C2 [CIANIDANOL] | 1.7 | – | 0.6
O=c1c(O)c(-c2ccc(O)cc2)oc2cc(O)cc(O)c12 [KAEMPFEROL] | 55 | – | –
O=c1c(O)c(-c2cc(O)c(O)c(O)c2)oc2cc(O)cc(O)c12 [MYRICETIN] | 2.1 | – | 1.2
O=c1c(O)c(-c2ccc(O)c(O)c2)oc2cc(O)cc(O)c12 [QUERCETIN] | 4 | – | –
C[C@@H]1O[C@@H](Oc2c(-c3ccc(O)c(O)c3)oc3cc(O)cc(O)c3c2=O)[C@H](O)[C@H](O)[C@H]1O [QUERCITRIN] | 12.2 | 7.2 | 7.9
